Source: ChEMBL document CHEMBL1136720, “Orally active, antimalarial, anticancer, artemisinin-derived trioxane dimers with high stability and efficacy” (J Med Chem, 2003)

How the values were obtained:
Plasmodium falciparum = experiment: In vitro antimalarial activity against chloroquine-sensitive Plasmodium falciparum NF 54; assay type: functional, organism-based
How it was run: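 In vitro test run in quadruplicate for each set, with the value taken from a fitted dose–response curve. Artemisinin was run as a concurrent control (n = 10).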

Mus musculus [1] = experiment: In vivo antimalarial activity in mice (Mus musculus) infected with Plasmodium berghei NY malaria parasite after intravenous administration for 4 days; assay type: functional; details: 96 h
How it was run: (§1)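 Mice infected with P. berghei NY were given drug intravenously or orally (per line) daily for 4 days, following a published protocol. The work was run as two separate groups of experiments, each with its own reference drugs.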

Mus musculus [2] = experiment: In vivo antimalarial activity in mice (Mus musculus) infected with Plasmodium berghei NY malaria parasite after oral administration for 4 days; assay type: functional; details: 96 h; how it was run: as §1
Mus musculus [3] = experiment: In vivo antimalarial activity in mice (Mus musculus) infected with Plasmodium berghei NY malaria parasite after intravenous administration determined as parasite suppression at 10 mg/kg; assay type: functional; how it was run: as §1
Mus musculus [4] = experiment: In vivo antimalarial activity in mice (Mus musculus) infected with Plasmodium berghei NY malaria parasite after oral administration determined as parasite suppression at 10 mg/kg; assay type: functional; how it was run: as §1
Mus musculus [5] = experiment: In vivo antimalarial activity in mice (Mus musculus) infected with Plasmodium berghei NY malaria parasite after intravenous administration for 4 days (Experiment 1); assay type: functional; details: 96 h; how it was run: as §1
Mus musculus [6] = experiment: In vivo antimalarial activity in mice (Mus musculus) infected with Plasmodium berghei NY malaria parasite after intravenous administration for 4 days (Experiment 2); assay type: functional; details: 96 h; how it was run: as §1
Mus musculus [7] = experiment: In vivo antimalarial activity in mice (Mus musculus) infected with Plasmodium berghei NY malaria parasite after intravenous administration determined as parasite suppression at 10 mg/kg (Experiment 1); assay type: functional; how it was run: as §1
Mus musculus [8] = experiment: In vivo antimalarial activity in mice (Mus musculus) infected with Plasmodium berghei NY malaria parasite after intravenous administration determined as parasite suppression at 10 mg/kg (Experiment 2); assay type: functional; how it was run: as §1
Mus musculus [9] = experiment: In vivo antimalarial activity in mice (Mus musculus) infected with Plasmodium berghei NY malaria parasite after oral administration for 4 days (Experiment 1); assay type: functional; details: 96 h
How it was run: (§2)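 P. berghei NY-infected mice given the compound orally once daily for 4 days, following a previously published protocol. Two separate groups of experiments were run, each with its own concurrent reference drugs.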

Mus musculus [10] = experiment: In vivo antimalarial activity in mice (Mus musculus) infected with Plasmodium berghei NY malaria parasite after oral administration for 4 days (Experiment 2); assay type: functional; details: 96 h; how it was run: as §2
Mus musculus [11] = experiment: In vivo antimalarial activity in mice (Mus musculus) infected with Plasmodium berghei NY malaria parasite after oral administration determined as parasite suppression at 10 mg/kg (Experiment 1); assay type: functional
How it was run: (§3)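 P. berghei NY-infected mice dosed orally at 10 mg/kg body weight, following a previously published protocol. Read-out is % suppression of parasite growth. Two separate groups of experiments were run, each with its own concurrent reference drugs.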

Mus musculus [12] = experiment: In vivo antimalarial activity in mice (Mus musculus) infected with Plasmodium berghei NY malaria parasite after oral administration determined as parasite suppression at 10 mg/kg (Experiment 2); assay type: functional; how it was run: as §3

C[C@@H]1CC[C@H]2[C@@H](C)C(CC(=O)CC3OC4O[C@]5(C)CC[C@H]6[C@H](C)CC[C@@H]([C@H]3C)C46OO5)OC3O[C@]4(C)CCC1C32OO4 (stereo partly specified)
IC50 (Plasmodium falciparum): 0.91 nM

C=C(CC1OC2O[C@]3(C)CCC4[C@H](C)CC[C@@H]([C@H]1C)C24OO3)CC1OC2O[C@]3(C)CC[C@H]4[C@H](C)CC[C@@H]([C@H]1C)C24OO3 (stereo partly specified)
IC50 (Plasmodium falciparum): 24 nM

C[C@@H]1CC[C@H]2[C@@H](C)C(CC3(CC4OC5O[C@]6(C)CC[C@H]7[C@H](C)CC[C@@H]([C@H]4C)C57OO6)CO3)OC3O[C@]4(C)CCC1C32OO4 (stereo partly specified)
IC50 (Plasmodium falciparum): 2.8 nM

C[C@H]1[C@@H](CC(O)(CO)C[C@H]2O[C@@H]3O[C@]4(C)CC[C@H]5[C@H](C)CC[C@@H]([C@H]2C)[C@@]35OO4)O[C@@H]2O[C@]3(C)CC[C@H]4[C@H](C)CC[C@@H]1[C@@]24OO3 (stereo partly specified)
IC50 (Plasmodium falciparum): 0.59 nM

C[C@@H]1CC[C@H]2[C@@H](C)C(CC(COC(=O)c3ccncc3)CC3OC4O[C@]5(C)CC[C@H]6[C@H](C)CC[C@@H]([C@H]3C)C46OO5)OC3O[C@]4(C)CCC1C32OO4 (stereo partly specified)
IC50 (Plasmodium falciparum): 1.7 nM

C[C@@H]1CC[C@H]2[C@@H](C)C(CC(COC(=O)CCC(=O)O)CC3OC4O[C@]5(C)CC[C@H]6[C@H](C)CC[C@@H]([C@H]3C)C46OO5)OC3O[C@]4(C)CCC1C32OO4 (stereo partly specified)
ED50 (Mus musculus [1]): 2.2 mg/kg/day
ED90 (Mus musculus [1]): 6.3 mg/kg/day
ED50 (Mus musculus [2]): 9 mg/kg/day
ED90 (Mus musculus [2]): 15 mg/kg/day
Parasite suppression (Mus musculus [3]): 81%
Parasite suppression (Mus musculus [4]): 79.2%
IC50 (Plasmodium falciparum): 2 nM

C[C@@H]1CC[C@H]2[C@@H](C)C(CC(O)(CC3OC4O[C@]5(C)CC[C@H]6[C@H](C)CC[C@@H]([C@H]3C)C46OO5)CS(=O)(=O)c3ccc(C(=O)O)cc3)OC3O[C@]4(C)CCC1C32OO4 (stereo partly specified)
ED50 (Mus musculus [1]): 2.7 mg/kg/day
ED90 (Mus musculus [1]): 10 mg/kg/day
ED50 (Mus musculus [2]): 7.5 mg/kg/day
ED90 (Mus musculus [2]): 35 mg/kg/day
Parasite suppression (Mus musculus [3]): 83.4%
Parasite suppression (Mus musculus [4]): 46.1%
IC50 (Plasmodium falciparum): 2.4 nM

C[C@@H]1CC[C@H]2[C@@H](C)C(CC(CO)CC3OC4O[C@]5(C)CC[C@H]6[C@H](C)CC[C@@H]([C@H]3C)C46OO5)OC3O[C@]4(C)CCC1C32OO4 (stereo partly specified)
IC50 (Plasmodium falciparum): 0.87 nM

C[C@@H]1CC[C@H]2[C@@H](C)C(CC(O)(CC3OC4O[C@]5(C)CC[C@H]6[C@H](C)CC[C@@H]([C@H]3C)C46OO5)c3ccc(C(=O)O)cc3)OC3O[C@]4(C)CCC1C32OO4 (stereo partly specified)
IC50 (Plasmodium falciparum): 2.1 nM

C[C@@H]1[C@H](OCc2ccc(C(=O)O)cc2)O[C@@H]2O[C@@]3(C)CC[C@@H]4[C@@H](C)CC[C@@H]1[C@]24OO3 (stereo in doubt) [ARTELINIC ACID]
ED50 (Mus musculus [5]): 11 mg/kg/day
ED90 (Mus musculus [5]): 25 mg/kg/day
ED50 (Mus musculus [6]): 5.6 mg/kg/day
ED90 (Mus musculus [6]): 43 mg/kg/day
Parasite suppression (Mus musculus [7]): 54.7%
Parasite suppression (Mus musculus [8]): 42.4%

C[C@@H]1CC[C@H]2[C@@H](C)C(=O)O[C@@H]3O[C@@]4(C)CC[C@@H]1[C@]32OO4 [ARTEMISININ]
IC50 (Plasmodium falciparum): 9 nM

C[C@H]1[C@H](OC(=O)CCC(=O)[O-])O[C@@H]2O[C@@]3(C)CC[C@H]4[C@H](C)CC[C@@H]1[C@@]24OO3.[Na+] [SODIUM ARESUNATE]
ED50 (Mus musculus [9]): 10 mg/kg/day
ED90 (Mus musculus [9]): 39 mg/kg/day
ED50 (Mus musculus [10]): 5.5 mg/kg/day
ED90 (Mus musculus [10]): 70 mg/kg/day
Parasite suppression (Mus musculus [11]): 52.8%
Parasite suppression (Mus musculus [12]): 50.9%

C[C@@H]1CC[C@H]2[C@@H](C)C(CC(O)(COC(=O)CCC(=O)O)CC3OC4O[C@]5(C)CC[C@H]6[C@H](C)CC[C@@H]([C@H]3C)C46OO5)OC3O[C@]4(C)CCC1C32OO4 (stereo partly specified) [TERTIARY ALCOHOL PRIMARY SUCCINATEESTER]
ED50 (Mus musculus [1]): 2.4 mg/kg/day
ED90 (Mus musculus [1]): 11 mg/kg/day
ED50 (Mus musculus [2]): 4.8 mg/kg/day
ED90 (Mus musculus [2]): 34 mg/kg/day
Parasite suppression (Mus musculus [3]): 83.4%
Parasite suppression (Mus musculus [4]): 55.4%
IC50 (Plasmodium falciparum): 3 nM
